ChEMBL document CHEMBL3425450, “Neuroactive Steroids. 1. Positive Allosteric Modulators of the (γ-Aminobutyric Acid)A Receptor: Structure-Activity Relationships of Heterocyclic Substitution at C-21” (J Med Chem, 2015)

Experiments:
[1] = Retention time of the compound by LC-MS analysis; format: physicochemical
Method in brief: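 Eluents were water and acetonitrile, each with TFA, run as a 5 to 95% acetonitrile gradient over 1.5 min at 1.5 mL/min. Capillary voltage was 3.5 kV and fragmentor voltage 50 V.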

[2] = target: GABA-A receptor; anion channel; experiment: Displacement of [3H]TBPS from GABAA receptor in Sprague-Dawley rat brain cortical membrane after 90 mins by liquid scintillation spectrometry
[3] = target: GABA-A receptor; agonist GABA site; experiment: Positive allosteric modulation of recombinant alpha4beta3delta GABAA receptor (unknown origin) expressed in CHO cells assessed as potentiation of GABA-induced channel current treated for 30 s prior to GABA stimulation for 2s by manual patch assay; format: cell-based, Homo sapiens
[4] = target: GABA-A receptor; agonist GABA site; experiment: Positive allosteric modulation of recombinant alpha1beta2gamma2 GABAA receptor (unknown origin) expressed in LTK cells assessed as potentiation of GABA-induced channel current treated for 30 s prior to GABA stimulation for 2s by Q-patch assay; format: cell-based, Homo sapiens

C[C@@]1(O)CC[C@H]2[C@@H](CC[C@@H]3[C@@H]2CC[C@]2(C)[C@@H](C(=O)CN4CCCC4)CC[C@@H]32)C1
Retention_time [1]: 0.77 min | IC50 [2]: 2890 nM

C[C@@]1(O)CC[C@H]2[C@H](CC[C@@H]3[C@@H]2CC[C@]2(C)[C@@H](C(=O)Cn4cc5ccccc5n4)CC[C@@H]32)C1
EC50 [3]: 2520 nM | Retention_time [1]: 0.92 min | IC50 [2]: 11 nM | EC50 [4]: 1900 nM

C[C@@]1(O)CC[C@H]2[C@H](CC[C@@H]3[C@@H]2CC[C@]2(C)[C@@H](C(=O)Cn4cccn4)CC[C@@H]32)C1
EC50 [3]: 1460 nM | Retention_time [1]: 0.88 min | IC50 [2]: 32 nM | EC50 [4]: 945 nM

C[C@@]1(O)CC[C@H]2[C@H](CC[C@@H]3[C@@H]2CC[C@]2(C)[C@@H](C(=O)Cn4cnnn4)CC[C@@H]32)C1
EC50 [3]: 394 nM | Retention_time [1]: 0.84 min | IC50 [2]: 69 nM | EC50 [4]: 2200 nM

C[C@@]1(O)CC[C@H]2[C@@H](CC[C@@H]3[C@@H]2CC[C@]2(C)[C@@H](C(=O)Cn4cnnn4)CC[C@@H]32)C1
EC50 [3]: 2140 nM | Retention_time [1]: 0.86 min | IC50 [2]: 214 nM | EC50 [4]: > 3000 nM

C[C@@]1(O)CC[C@H]2[C@@H](CC[C@@H]3[C@@H]2CC[C@]2(C)[C@@H](C(=O)Cn4nccn4)CC[C@@H]32)C1
EC50 [3]: 1420 nM | Retention_time [1]: 0.889 min | IC50 [2]: 54 nM | EC50 [4]: 592 nM

C[C@@]1(O)CC[C@H]2[C@@H](CC[C@@H]3[C@@H]2CC[C@]2(C)[C@@H](C(=O)Cn4cncn4)CC[C@@H]32)C1
EC50 [3]: 781 nM | Retention_time [1]: 0.84 min | IC50 [2]: 174 nM | EC50 [4]: > 3000 nM

C[C@@]1(O)CC[C@H]2[C@H](CC[C@@H]3[C@@H]2CC[C@]2(C)[C@@H](C(=O)Cn4ncc5cnccc54)CC[C@@H]32)C1
EC50 [3]: 1400 nM | Retention_time [1]: 0.75 min | IC50 [2]: 33 nM | EC50 [4]: > 3000 nM

C[C@@]1(O)CC[C@H]2[C@H](CC[C@@H]3[C@@H]2CC[C@]2(C)[C@@H](C(=O)Cn4ncc5cccnc54)CC[C@@H]32)C1
EC50 [3]: 1870 nM | Retention_time [1]: 0.9 min | IC50 [2]: 16 nM | EC50 [4]: 1750 nM

C[C@@]1(O)CC[C@H]2[C@H](CC[C@@H]3[C@@H]2CC[C@]2(C)[C@@H](C(=O)Cn4ncc5ccncc54)CC[C@@H]32)C1
EC50 [3]: > 3000 nM | Retention_time [1]: 0.8 min | IC50 [2]: 17 nM | EC50 [4]: > 3000 nM

C[C@@]1(O)CC[C@H]2[C@@H](CC[C@@H]3[C@@H]2CC[C@]2(C)[C@@H](C(=O)Cn4ccnc4)CC[C@@H]32)C1
EC50 [3]: > 3000 nM | Retention_time [1]: 0.76 min | IC50 [2]: 108 nM | EC50 [4]: > 3000 nM

C[C@@]1(O)CC[C@H]2[C@@H](CC[C@@H]3[C@@H]2CC[C@]2(C)[C@@H](C(=O)Cn4ccnn4)CC[C@@H]32)C1
EC50 [3]: 1320 nM | Retention_time [1]: 0.85 min | IC50 [2]: 102 nM | EC50 [4]: 2740 nM

C[C@@]1(O)CC[C@H]2[C@H](CC[C@@H]3[C@@H]2CC[C@]2(C)[C@@H](C(=O)Cn4ncc5c4CCCC5)CC[C@@H]32)C1
EC50 [3]: > 3000 nM | Retention_time [1]: 0.94 min | IC50 [2]: 50 nM | EC50 [4]: 1490 nM

C[C@@]1(O)CC[C@H]2[C@@H](CC[C@@H]3[C@@H]2CC[C@]2(C)[C@@H](C(=O)Cn4cccn4)CC[C@@H]32)C1
EC50 [3]: 1150 nM | Retention_time [1]: 0.89 min | IC50 [2]: 149 nM | EC50 [4]: > 3000 nM

CC(=O)[C@H]1CC[C@H]2[C@@H]3CC[C@@H]4C[C@](C)(O)CC[C@@H]4[C@H]3CC[C@]12C
EC50 [3]: 119 nM | IC50 [2]: 55 nM | EC50 [4]: 371 nM

C[C@@]1(O)CC[C@H]2[C@H](CC[C@@H]3[C@@H]2CC[C@]2(C)[C@@H](C(=O)Cn4ncc5ncccc54)CC[C@@H]32)C1
EC50 [3]: > 3000 nM | Retention_time [1]: 0.85 min | IC50 [2]: 25 nM | EC50 [4]: 2510 nM

C[C@@]1(O)CC[C@H]2[C@H](CC[C@@H]3[C@@H]2CC[C@]2(C)[C@@H](C(=O)CN4CCCC4)CC[C@@H]32)C1
Retention_time [1]: 0.745 min | IC50 [2]: 1290 nM
